Data from BindingDB's records for doi:10.1021/jm0510629 (University of Houston, 2006).

Assays:
Integrase [1] = biological target: T1, Integrase (Human immunodeficiency virus 1, UniProt Q7ZJM1); assay: Inhibition of 3'-processing activity of HIV1 integrase
In short: (§1)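 Then 20 nM 5′-32P-labeled 21-mer oligonucleotide added for 1 h. Quenched with formamide loading dye. % inhibition from 19-mer (3′-processing) or strand transfer product fractions versus DNA-alone and DNA+IN controls. IC50 from log concentration versus % inhibition plot.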

Integrase [2] = biological target: T1, Integrase; assay: Inhibition of strand transfer activity of HIV1 integrase; in short: as §1

T1 sequence (Q7ZJM1 whole entry): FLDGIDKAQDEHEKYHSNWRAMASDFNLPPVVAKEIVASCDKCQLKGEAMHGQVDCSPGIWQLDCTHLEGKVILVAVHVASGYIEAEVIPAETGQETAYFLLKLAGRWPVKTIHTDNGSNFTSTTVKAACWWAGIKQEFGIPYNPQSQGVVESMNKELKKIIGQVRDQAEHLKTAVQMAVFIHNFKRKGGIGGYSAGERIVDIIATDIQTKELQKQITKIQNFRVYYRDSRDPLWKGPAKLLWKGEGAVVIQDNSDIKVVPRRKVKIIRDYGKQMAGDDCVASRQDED

Structure (SMILES) | IC50 (Integrase [1]) [µM] | IC50 (Integrase [2]) [µM]
NCCCCCCNC(=O)c1c(O)c2ccccc2oc1=O [N-(6-aminohexyl)-4-hydroxy-2-oxo-2H-chromene-3-carboxamide] | > 100 | > 100
COc1ccc(C2C(C(=O)c3ccc(F)cc3)C(=O)C(=O)N2CCN(C)C)cc1OC (configuration not stated) [5-(3,4-dimethoxyphenyl)-1-(2-(dimethylamino)ethyl)-4-(4-fluorobenzoyl)-3-hydroxy-1H-pyrrol-2(5H)-one] | > 1000 | > 1000
COc1ccc(C2C(C(=O)c3ccccc3)C(=O)C(=O)N2CCCO)cc1OC (configuration not stated) [4-benzoyl-5-(3,4-dimethoxyphenyl)-3-hydroxy-1-(3-hydroxypropyl)-1H-pyrrol-2(5H)-one] | > 100 | > 100
Cc1ccc(C(=O)C2C(=O)C(=O)N(CCN(C)C)C2c2ccccc2F)cc1 (configuration not stated) [1-(2-(dimethylamino)ethyl)-5-(2-fluorophenyl)-3-hydroxy-4-(4-methylbenzoyl)-1H-pyrrol-2(5H)-one] | > 1000 | > 1000
O=C1C(=O)N(CCCN2CCOCC2)C(c2ccccc2F)C1C(=O)c1ccc(F)cc1 (configuration not stated) [4-(4-fluorobenzoyl)-5-(2-fluorophenyl)-3-hydroxy-1-(3-morpholinopropyl)-1H-pyrrol-2(5H)-one] | > 1000 | > 1000
CN(C)CCCN1C(=O)C(=O)C(C(=O)c2cccs2)C1c1cccs1 (configuration not stated) [1-(3-(dimethylamino)propyl)-3-hydroxy-5-(thiophen-2-yl)-4-(thiophene-2-carbonyl)-1H-pyrrol-2(5H)-one] | > 100 | > 100
